Measurements reported in ChEMBL document CHEMBL1140875, “DNA photocleavage by porphyrin-polyamine conjugates” (Bioorg Med Chem, 2009).
The source made the active and inactive calls. The calls are words filed in the database; no cut-off is given here.

Columns and labels:
[1] = Induction of singlet oxygen production at 1 uM after irradiation at 10 mW/cm2 in presence of 1,3-diphenylisobenzofuran; assay type: physicochemical
Summary of the method: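 Photosensitizer at 10^-6 M with DPBF at 6 × 10^-5 M in DMF/H2O (9/1). Illuminated at room temperature for 30 min with two 30 W white bulbs, 10 mW/cm2. DPBF absorbance decay read at 415 nm every 3 min.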

[2] = test system: Escherichia coli; experiment: Induction of DNA photocleavage activity in Escherichia coli pBR322 plasmid assessed as supercoiled DNA form at 10 uM after 30 mins irradiation at 2.5 mW/cm2 by gel electrophoresis
Summary of the method: (§1)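 Supercoiled pBR322 (0.25 µg in 10 µL) in 3 mM Tris–HCl, 0.3 mM EDTA, pH 8.0 at 25 °C, with 10 µM porphyrin. White light at 2.5 mW/cm2 from an 18 W lamp 4 cm away, for 15–120 min. Controls without porphyrin and/or without light. Products run on 0.7% non-denaturing agarose, SYBRsafe stain, transilluminator at 312 nm. Supercoiled, nicked and linear forms quantified as %.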

[3] = test system: Escherichia coli; experiment: Induction of DNA photocleavage activity in Escherichia coli pBR322 plasmid assessed as nicked DNA form at 10 uM by gel electrophoresis; summary of the method: as §1
[4] = test system: Escherichia coli; experiment: Induction of DNA photocleavage activity in Escherichia coli pBR322 plasmid assessed as linear DNA form at 10 uM after 90 mins irradiation at 2.5 mW/cm2 by gel electrophoresis; summary of the method: as §1
[5] = Photostability assessed as residual absorbance at 2.5 mW/cm2 irradiation for 60 mins; assay type: physicochemical; conditions: read-out: Stability
[6] = test system: Escherichia coli; experiment: Induction of DNA photocleavage activity in Escherichia coli pBR322 plasmid assessed as linear DNA form at 10 uM after 60 mins irradiation at 2.5 mW/cm2 by gel electrophoresis; summary of the method: as §1
[7] = test system: Escherichia coli; experiment: Induction of DNA photocleavage activity in Escherichia coli pBR322 plasmid assessed as nicked DNA form at 10 uM after 90 mins irradiation at 2.5 mW/cm2 by gel electrophoresis; summary of the method: as §1
[8] = test system: Escherichia coli; experiment: Induction of DNA photocleavage activity in Escherichia coli pBR322 plasmid assessed as linear DNA form at 10 uM after 120 mins irradiation at 2.5 mW/cm2 by gel electrophoresis; summary of the method: as §1
[9] = test system: Escherichia coli; experiment: Induction of DNA photocleavage activity in Escherichia coli pBR322 plasmid assessed as nicked DNA form at 10 uM after 30 mins irradiation at 2.5 mW/cm2 by gel electrophoresis; summary of the method: as §1
[10] = test system: Escherichia coli; experiment: Induction of DNA photocleavage activity in Escherichia coli pBR322 plasmid assessed as supercoiled DNA form at 10 uM after 120 mins irradiation at 2.5 mW/cm2 by gel electrophoresis; summary of the method: as §1
[11] = test system: DNA; experiment: Binding affinity to calf thymus DNA at 4 uM in phosphate buffer of pH 7.4 by UV-vis spectroscopy; assay type: nucleic-acid assay; conditions: Bos taurus
Summary of the method: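 Porphyrin held at 4 × 10^-6 M in PBS pH 7.4 and read by UV–vis at the Soret maximum. Calf thymus DNA titrated in at base-pair concentrations from 1.2 × 10^-6 to 1.2 × 10^-5 M, base pair/porphyrin ratio 0.2 to 3. Change in the Soret band followed.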

[12] = test system: Escherichia coli; experiment: Induction of DNA photocleavage activity in Escherichia coli pBR322 plasmid assessed as supercoiled DNA form at 10 uM after 90 mins irradiation at 2.5 mW/cm2 by gel electrophoresis; summary of the method: as §1
[13] = Photostability assessed as residual absorbance at 2.5 mW/cm2 irradiation for 45 mins; assay type: physicochemical; conditions: read-out: Stability
[14] = test system: Escherichia coli; experiment: Induction of DNA photocleavage activity in Escherichia coli pBR322 plasmid assessed as supercoiled DNA form at 10 uM by gel electrophoresis
[15] = test system: Escherichia coli; experiment: Induction of DNA photocleavage activity in Escherichia coli pBR322 plasmid assessed as nicked DNA form at 10 uM after 60 mins irradiation at 2.5 mW/cm2 by gel electrophoresis; summary of the method: as §1
[16] = Photostability assessed as residual absorbance at 2.5 mW/cm2 irradiation for 15 mins; assay type: physicochemical; conditions: read-out: Stability
[17] = Lipophilicity, log P of the compound; assay type: physicochemical; conditions: octanol/water
Summary of the method: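 1-Octanol/water partition at 25 °C with equal 3 mL phases and dye at 300 µM. Mixture vortexed and centrifuged. Aqueous and organic aliquots each diluted into MeOH, and dye concentration in each phase measured by absorption spectroscopy.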

[18] = test system: Escherichia coli; experiment: Induction of DNA photocleavage activity in Escherichia coli pBR322 plasmid assessed as nicked DNA form at 10 uM after 15 mins irradiation at 2.5 mW/cm2 by gel electrophoresis; summary of the method: as §1
[19] = test system: Escherichia coli; experiment: Induction of DNA photocleavage activity in Escherichia coli pBR322 plasmid assessed as nicked DNA form at 10 uM after 120 mins irradiation at 2.5 mW/cm2 by gel electrophoresis; summary of the method: as §1
[20] = test system: Escherichia coli; experiment: Induction of DNA photocleavage activity in Escherichia coli pBR322 plasmid assessed as supercoiled DNA form at 10 uM after 60 mins irradiation at 2.5 mW/cm2 by gel electrophoresis; summary of the method: as §1
[21] = test system: Escherichia coli; experiment: Induction of DNA photocleavage activity in Escherichia coli pBR322 plasmid assessed as supercoiled DNA form at 10 uM after 15 mins irradiation at 2.5 mW/cm2 by gel electrophoresis; summary of the method: as §1
[22] = Photostability assessed as residual absorbance at 2.5 mW/cm2 irradiation for 30 mins; assay type: physicochemical; conditions: read-out: Stability
[23] = test system: Escherichia coli; experiment: Induction of DNA photocleavage activity in Escherichia coli pBR322 plasmid assessed as nicked DNA form at 10 uM after 60 mins irradiation at 2.5 mW/cm2 by gel electrophoresis in presence of sodium azide
Summary of the method: (§2)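 pBR322 (0.25 µg) in 3 mM Tris–HCl, 0.3 mM EDTA, pH 8.0 with 10 µM porphyrin, irradiated 60 min in the presence of 100 mM sodium azide (singlet oxygen quencher) or 100 mM mannitol (hydroxyl radical scavenger). Controls without porphyrin, ± irradiation, with each additive. Read-out by agarose gel electrophoresis.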

[24] = test system: Escherichia coli; experiment: Induction of DNA photocleavage activity in Escherichia coli pBR322 plasmid assessed as supercoiled DNA form at 10 uM after 60 mins irradiation at 2.5 mW/cm2 by gel electrophoresis in presence of mannitol; summary of the method: as §2
[25] = test system: Escherichia coli; experiment: Induction of DNA photocleavage activity in Escherichia coli pBR322 plasmid assessed as nicked DNA form at 10 uM after 60 mins irradiation at 2.5 mW/cm2 by gel electrophoresis in presence of mannitol; summary of the method: as §2
[26] = test system: Escherichia coli; experiment: Induction of DNA photocleavage activity in Escherichia coli pBR322 plasmid assessed as supercoiled DNA form at 10 uM after 60 mins irradiation at 2.5 mW/cm2 by gel electrophoresis in presence of sodium azide; summary of the method: as §2
[27] = test system: Escherichia coli; experiment: Induction of DNA photocleavage activity in Escherichia coli pBR322 plasmid at 10 uM after irradiation for 2 hrs by gel electrophoresis

With `NCCCCN(CCCN)C(=O)CCCCNC(=O)c1ccc(-c2c3nc(c(-c4ccc(C(=O)NCCCCC(=O)N(CCCN)CCCCN)cc4)c4ccc([nH]4)c(-c4ccc(C(=O)NCCCCC(=O)N(CCCN)CCCCN)cc4)c4nc(c(-c5ccc(C(=O)NCCCCC(=O)N(CCCN)CCCCN)cc5)c5ccc2[nH]5)C=C4)C=C3)cc1` the Activity [1] was “Active”, the Activity [2] was 64% and the Activity [3] was 16%. It also gave an Activity [4] of 7%, a remaining at 1 h [5] of 97% and an Activity [6] of 2%. For the same compound, the Activity [7] was 50%, the Activity [8] was 10% and the Activity [9] was 36%. The Activity [10] was 39%, the Activity [11] was “Active” and the Activity [12] was 43%. For the same compound, the remaining at 0.75 h [13] was 98%, the Activity [14] was 84% and the Activity [15] was 39%. For the same compound, the remaining at 0.25 h [16] was 100%, the logP [17] was -2.02 and the Activity [18] was 28%. The Activity [19] was 51%, the Activity [20] was 59% and the Activity [21] was 72%. It also gave a remaining at 0.5 h [22] of 99%.

For `Cc1cc(C)c(-c2c3nc(c(-c4ccc(C(=O)NCCCCC(=O)N(CCCN)CCCCNCCCN)cc4)c4ccc([nH]4)c(-c4c(C)cc(C)cc4C)c4nc(c(-c5ccc(C(=O)NCCCCC(=O)N(CCCN)CCCCNCCCN)cc5)c5ccc2[nH]5)C=C4)C=C3)c(C)c1`, the Activity [1] was “Active”, the Activity [2] was 72% and the Activity [3] was 30%. It also gave a remaining at 1 h [5] of 98%, an Activity [7] of 28% and an Activity [9] of 28%. The Activity [10] was 71%, the Activity [12] was 72% and the remaining at 0.75 h [13] was 99%. For the same compound, the Activity [14] was 70%, the Activity [15] was 30% and the remaining at 0.25 h [16] was 100%. For the same compound, the logP [17] was 0.07, the Activity [18] was 30% and the Activity [19] was 29%. The Activity [20] was 70%, the Activity [21] was 70% and the remaining at 0.5 h [22] was 99%.

For `NCCCNCCCCN(CCCN)C(=O)CCCCNC(=O)c1ccc(-c2c3nc(c(-c4ccc(C(=O)NCCCCC(=O)N(CCCN)CCCCNCCCN)cc4)c4ccc([nH]4)c(-c4ccc(C(=O)NCCCCC(=O)N(CCCN)CCCCNCCCN)cc4)c4nc(c(-c5ccc(C(=O)NCCCCC(=O)N(CCCN)CCCCNCCCN)cc5)c5ccc2[nH]5)C=C4)C=C3)cc1`, the Activity [1] was “Active”, the Activity [2] was 57% and the Activity [3] was 15%. It also gave an Activity [4] of 9%, a remaining at 1 h [5] of 97% and an Activity [6] of 8%. For the same compound, the Activity [7] was 53%, the Activity [8] was 15% and the Activity [9] was 43%. For the same compound, the Activity [10] was 11%, the Activity [11] was “Active” and the Activity [12] was 38%. The remaining at 0.75 h [13] was 99%, the Activity [14] was 85% and the Activity [15] was 51%. For the same compound, the remaining at 0.25 h [16] was 100%, the logP [17] was -2.83 and the Activity [18] was 34%. It also gave an Activity [19] of 75%, an Activity [20] of 40% and an Activity [21] of 66%. It also gave a remaining at 0.5 h [22] of 100%.

With `C=CC1=C(C)c2cc3[nH]c(cc4nc(cc5[nH]c(cc1n2)c(C)c5CCC(=O)NCCCCC(=O)N(CCCN)CCCCNCCCN)C(CCC(=O)NCCCCC(=O)N(CCCN)CCCCNCCCN)=C4C)c(C)c3C=C` the Activity [1] was “Active”, the Activity [2] was 26% and the Activity [23] was 49%. It also gave an Activity [3] of 34%, an Activity [4] of 2% and a remaining at 1 h [5] of 97%. The Activity [7] was 97%, the Activity [8] was 2% and the Activity [9] was 74%. For the same compound, the Activity [10] was 1%, the Activity [11] was “Active” and the Activity [12] was 1%. The remaining at 0.75 h [13] was 100%, the Activity [24] was 32% and the Activity [14] was 81%. The Activity [25] was 68%, the Activity [15] was 93% and the remaining at 0.25 h [16] was 100%. It also gave an Activity [26] of 51%, a logP [17] of -0.51 and an Activity [18] of 55%. The Activity [19] was 97%, the Activity [20] was 7% and the Activity [21] was 45%. The Activity [27] was “Active” and the remaining at 0.5 h [22] was 100%.

In the case of `C=CC1=C(C)c2cc3[nH]c(cc4nc(cc5[nH]c(cc1n2)c(C)c5CCC(=O)NCCCCC(=O)N(CCCN)CCCCN)C(CCC(=O)NCCCCC(=O)N(CCCN)CCCCN)=C4C)c(C)c3C=C`, the Activity [1] was “Active”, the Activity [2] was 36% and the Activity [23] was 42%. For the same compound, the Activity [3] was 36%, the Activity [4] was 4% and the remaining at 1 h [5] was 97%. It also gave an Activity [7] of 84%, an Activity [8] of 4% and an Activity [9] of 64%. The Activity [10] was 5%, the Activity [11] was “Active” and the Activity [12] was 12%. It also gave a remaining at 0.75 h [13] of 98%, an Activity [24] of 42% and an Activity [14] of 78%. The Activity [25] was 58%, the Activity [15] was 78% and the remaining at 0.25 h [16] was 100%. The Activity [26] was 58%, the logP [17] was -0.12 and the Activity [18] was 54%. It also gave an Activity [19] of 90%, an Activity [20] of 22% and an Activity [21] of 46%. For the same compound, the Activity [27] was “Active” and the remaining at 0.5 h [22] was 99%.

With `Cc1cc(C)c(-c2c3nc(c(-c4ccc(C(=O)NCCCCC(=O)N(CCCN)CCCCN)cc4)c4ccc([nH]4)c(-c4c(C)cc(C)cc4C)c4nc(c(-c5ccc(C(=O)NCCCCC(=O)N(CCCN)CCCCN)cc5)c5ccc2[nH]5)C=C4)C=C3)c(C)c1` the Activity [1] was “Active”, the Activity [2] was 75% and the Activity [3] was 27%. The remaining at 1 h [5] was 99%, the Activity [7] was 29% and the Activity [9] was 25%. For the same compound, the Activity [10] was 78%, the Activity [12] was 71% and the remaining at 0.75 h [13] was 100%. It also gave an Activity [14] of 73%, an Activity [15] of 28% and a remaining at 0.25 h [16] of 100%. It also gave a logP [17] of 0.11, an Activity [18] of 27% and an Activity [19] of 22%. For the same compound, the Activity [20] was 72%, the Activity [21] was 73% and the remaining at 0.5 h [22] was 100%.
